This passage reports Activity, IC50 and EC50 results from ChEMBL document CHEMBL1143250, “Synthesis and bioevaluation of 22-hydroxyacuminatine analogs” (Bioorg Med Chem Lett, 2008).

pIC50: −log10 of the molar value. In brackets after ≈: the same amount, converted by molar mass. Activity calls are given as the source filed them. No cut-off for these calls is given here.

For assay [1], the system named is HT-29. In words: Antiproliferative activity against human HT29 cells at 2 uM after 96 hrs. It counts as functional, cell-based. In short, it runs like this:
(§1)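 Cytostatic growth-inhibition assay: cells were exposed to compound for 96 h. The IC50 is the concentration giving 50% inhibition of cell growth. Compounds were dissolved in DMSO, and the top concentration was capped by the final DMSO level in the mixture. Compounds showing no inhibition up to the highest concentration tested were scored not active.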

In assay [2] the test system is DU-145. In words: Antiproliferative activity against human DU145 cells at 2 uM after 96 hrs. Format: functional, cell-based. A digest of the protocol: as §1
Assay [3] in a line: Antiproliferative activity against human MIA PaCa cells after 96 hrs. It counts as functional, cell-based. A digest of the protocol:
as §1

For assay [4], the system named is DU-145. Nature of the assay: Antiproliferative activity against human DU145 cells after 96 hrs. The conditions noted are these: DU-145, 96 h. Format: functional, cell-based. In short, it runs like this: as §1
Assay [5] has as its system P388. Nature of the assay: Cytotoxicity against mouse P388 cells. The conditions noted are these: read-out: ED50 (the source's name). Format: functional.
The test system of assay [6] is KB. Nature of the assay: Cytotoxicity against human KB cells. Format: functional. As to conditions: read-out: ED50 (the source's name).
For assay [7], the system named is PaCa. Nature of the assay: Antiproliferative activity against human MIA PaCa cells at 2 uM after 96 hrs. It counts as functional, cell-based. In short, it runs like this:
as §1

Assay [8] concerns HT-29. Nature of the assay: Antiproliferative activity against human HT29 cells after 96 hrs. As to conditions: HT-29, 96 h. Format: functional, cell-based. In short, it runs like this: as §1

Consider `COC(=O)c1cccc2c(=O)n3c(cc12)-c1nc2ccc(OC)cc2c(C)c1C3`, for which the result in assay [1] and in assay [2] was inactive. The same compound had a pIC50 in assay [3] of 5.70.
For the compound `CCc1c2c(nc3ccc(OC)cc13)-c1cc3c(CO)cccc3c(=O)n1C2`, the result in assay [1] was inactive. The pIC50 was 5.74 in assay [4] and 6.09 in assay [3].
Turning to `CCc1c2c(nc3ccc(C)cc13)-c1cc3c(CO)cccc3c(=O)n1C2`, the result in assay [1] and in assay [2] was inactive. This compound also had a pIC50 in assay [3] of 5.94.
On to `O=c1c2cccc(CO)c2cc2n1Cc1cc3ccccc3nc1-2`, for which the result in assay [1] and in assay [2] was inactive. In addition, the figures for the EC50 in assay [5] and in assay [6] were 1.32 µg/mL (≈ 4.2 µM) and 0.61 µg/mL (≈ 1.94 µM), respectively. The compound also showed a pIC50 in assay [3] of 6.00.
Take `CCc1c2c(nc3ccc(OC)cc13)-c1cc3c(C(=O)OC)cccc3c(=O)n1C2`: the result in assay [1], in assay [7] and in assay [2] was inactive.
Regarding `COC(=O)c1cccc2c(=O)n3c(cc12)-c1nc2ccccc2cc1C3`, the outcome in assay [1] and in assay [2] was inactive. The pIC50 in assay [3] is 6.00.
In the case of `CCc1c2c(nc3cc4c(cc13)OCCO4)-c1cc3c(C(=O)OC)cccc3c(=O)n1C2`, the result in assay [1] and in assay [2] was inactive. The pIC50 in assay [3] was 5.85.
For the compound `CCc1c2c(nc3ccc(Cl)cc13)-c1cc3c(CO)cccc3c(=O)n1C2`, the outcome in assay [1] was inactive. Further, the pIC50 is 5.77 in assay [4] and 6.09 in assay [3].
For `CCc1c2c(nc3ccc(Cl)cc13)-c1cc3c(C(=O)OC)cccc3c(=O)n1C2`, the outcome in assay [1] and in assay [2] was inactive. The pIC50 in assay [3] was 5.82.
In the case of `CCc1c2c(nc3ccc(C)cc13)-c1cc3c(C(=O)OC)cccc3c(=O)n1C2`, the result in assay [1] and in assay [2] was inactive. The same compound showed a pIC50 in assay [3] of 5.74.
Turning to `CCc1c2c(nc3ccc(O)cc13)-c1cc3c(c(=O)n1C2)COC(=O)[C@]3(O)CC` [7-ETHYL-10-HYDROXYCAMPTOTHECIN], the results for the pIC50 in assay [4], in assay [8] and in assay [3] were 8.40, 7.92 and 8.22, respectively.
For `O=c1c2cccc(CO)c2cc2n1Cc1cc3cc(Cl)ccc3nc1-2`, the result in assay [1] and in assay [2] was inactive. For the same compound, in assay [3], the pIC50 was 5.77.
Consider `COC(=O)c1cccc2c(=O)n3c(cc12)-c1nc2ccc(C)cc2c(CCl)c1C3`, for which the result in assay [1] and in assay [2] was inactive. In addition, in assay [3], the pIC50 was 5.87.

For orientation: pIC50 means the negative decadic logarithm of the IC50, by convention in mol/L. Higher therefore signals a low IC50.
